# High-throughput results deposited in PubChem BioAssay by Sanford-Burnham Center for Chemical Genomics.
# Rows were chosen to be rich in hits. Some 0.77% of all compounds tested hit in one or more screens of this group.
# hIAP inh = blocks human intestinal alkaline phosphatase | AID 2544 | purified IAP, CDP-Star luminescence, 30 min | P09923 | 330,000 compounds, 0.12% hits | inhibition, % at 10 µM;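 active means inhibition reaching a set limit with compound at 10 µM in the primary screen, cut at about 35% in these data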;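 further: plate controls were DMSO wells with enzyme for no effect and no-enzyme buffer wells for full effect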
# Target sequence (P09923 whole entry, looked up): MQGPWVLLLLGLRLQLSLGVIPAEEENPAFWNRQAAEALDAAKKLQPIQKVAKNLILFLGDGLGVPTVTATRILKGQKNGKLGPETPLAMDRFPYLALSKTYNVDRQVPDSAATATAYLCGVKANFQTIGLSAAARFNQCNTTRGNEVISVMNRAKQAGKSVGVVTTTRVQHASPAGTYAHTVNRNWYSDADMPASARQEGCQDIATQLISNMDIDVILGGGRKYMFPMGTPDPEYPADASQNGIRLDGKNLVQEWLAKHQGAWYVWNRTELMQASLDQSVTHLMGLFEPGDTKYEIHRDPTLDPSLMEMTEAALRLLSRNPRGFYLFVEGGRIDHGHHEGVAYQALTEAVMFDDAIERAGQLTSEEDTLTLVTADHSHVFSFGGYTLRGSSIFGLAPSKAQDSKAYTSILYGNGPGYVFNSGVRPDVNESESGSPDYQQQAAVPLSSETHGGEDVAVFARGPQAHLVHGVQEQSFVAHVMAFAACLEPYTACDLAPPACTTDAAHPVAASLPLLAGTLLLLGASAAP
# mIAP inh = mouse IAP inhibition; purified mouse IAP, CDP-Star luminescence, 30 min; inhibition, % at 10 µM; 330,000 compounds, 0.2% hits; AID 2806;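 active means inhibition of at least 40% at 10 µM in the primary screen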;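 further: plate controls were DMSO with enzyme for no effect and no enzyme wells for full effect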
# bIAP inh = blocks bovine intestinal alkaline phosphatase activity. purified bovine IAP, CDP-star luminescence, 30 min. inhibition, % at 20 µM. 190,000 tested, under 10 active;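 active means over 50% inhibition of intestinal alkaline phosphatase at 20 µM in the single-dose screen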
#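 Incubation: 30 min reaction at room temperature / Material: purified bovine intestinal alkaline phosphatase (IAP) enzyme / Input: enzyme at 1/65,000,000 dilution / Dosing: 20 µM single dose / Signal: CDP-star luminescence signal / Reagent: CDP-star chemiluminescent phosphatase substrate, 30 µM final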
# hIAP activ = human IAP activation; AID 2524; P09923; activation factor at 10 µM; 330,000 compounds, 0.16% hits; purified human IAP, CDP-Star luminescence, 30 min; active compounds read high; 1 = vehicle-only enzyme, 0 = enzyme-free background;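 active means activation factor of the enzyme at least 2-fold when tested at 20 µM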
# bIAP act = intestinal alkaline phosphatase (bovine) activation; purified bovine IAP, CDP-star luminescence, 30 min; active compounds read high; fold of DMSO-control signal, blank-subtracted; activation factor at 20 µM; 200,000 compounds, 0.17% hits; AID 1016;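 active means activation factor of 2 or more at 20 µM, a signal rise over negative controls twice the positive control's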
# mIAP activ = increases mouse intestinal alkaline phosphatase activity | activation factor at 10 µM | 330,000 compounds, 0.24% hits | muIAP, CDP-Star luminescence, 30 min; active compounds read high; 1 = vehicle-only enzyme signal, 0 = enzyme-free wells;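 active means activation factor of at least 2 at 20 µM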
#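 Assay system: mouse IAP enzyme / Compound: DMSO-dissolved test compounds / Timing: 30 min, room temperature / Measured by: luminescence from enzymatic CDP-Star hydrolysis / Control set: DMSO-only wells, enzyme-free buffer wells as negative control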
# hIAP act conf = human IAP activation confirmation. shares compounds with hIAP activ. activation (%Activity, negative = activation), % at 8.3 µM. purified IAP, CDP-Star luminescence, 30 min; active compounds read low. AID 434926. 880 compounds, 10% hits;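 active means at least twofold enzyme activation in any of six single-dose repeats, which the averaged readout prints as negative percent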
# * = called active by the depositor; · = not tested or not shown.
SMILES,hIAP inh,mIAP inh,bIAP inh,hIAP activ,bIAP act,mIAP activ,hIAP act conf
Nc1ccc(-c2c3ccc(=O)cc-3oc3cc(O)ccc23)cc1C(=O)O,36*,26,·,0.64,·,0.74,64
Cc1ccc(C)c(NC(=O)C2CCCN2S(=O)(=O)c2ccc3c(c2)n(C)c(=O)c(=O)n3C)c1 (centres undefined),-2,0,13,1,0.9,1,·
COc1cc(OC)cc(C(=O)NCC(C)NC(=O)c2cc(OC)cc(OC)c2)c1 (centres undefined),14,4,·,0.86,·,0.96,·
Cc1ccc(C(=O)Nc2ncn[nH]2)cc1,-112,3,·,2.1*,·,0.97,-8
Cc1c(NC(=O)COc2cccc(Cl)c2Cl)c(=O)n(-c2ccccc2)n1C,-16,0,·,1.2,·,0.99,·
COc1cccc(/C=N/NC(=O)CNC(=O)c2ccncc2)c1O,-116,5,·,2.2*,·,0.95,-42
O=c1oc2ccccc2c(O)c1Sc1ccc(Cl)cc1,6,-4,·,0.94,·,1,·
CCC(OC(=O)C1=Cc2ccccc2OC1)C(=O)NC1CCCC1 (centres undefined),66*,3,9,0.34,0.9,0.97,-53*
CCc1ccc(/C=N/Nc2ncnc3nc[nH]c23)cc1,-167,2,·,2.7*,·,0.98,34
CN1CCN(C(=O)/C(C#N)=C/c2ccc(F)cc2)CC1,-7,-10,-5,1.1,1,1.1,·
COc1ccccc1CNC(=O)Cn1nc(C)c([N+](=O)[O-])c1C,37*,4,·,0.63,·,0.96,-59
CC(C)CC(=O)NC(=S)NNC(=O)c1ccc(NC(=O)C2CCCCC2)cc1,-126,-8,-36,2.3*,1.4,1.1,62
O=C(Nc1cc(Cl)cc(Cl)c1)N1CCCC1,3,-112,·,0.97,·,2.1*,·
CCOc1ccc(C2NC(=O)C(C#N)=C(S)N2c2ccc(C)cc2)cc1OC (centres undefined),-103,14,7,2*,0.9,0.86,-77
Cc1ccc(C(=O)N(NC2=NS(=O)(=O)c3ccccc32)S(=O)(=O)c2ccc(C)cc2)cc1,-137,-2,2,2.4*,1,1,-27
Cc1ccc(S(=O)(=O)NNC(=O)C(=O)NNc2ccccn2)cc1,-209,14,-64,3.1*,1.6,0.86,-22
CS(=O)(=O)c1ccc(C(=O)NNC(=O)c2cc(-c3ccccc3)n[nH]2)cc1,51*,26,·,0.49,·,0.74,7
O=C1CCC(C(=O)N2CCCCO2)CN1CCc1ccccc1 (centres undefined),-7,-1,·,1.1,·,1,·
CCc1ccc2nc(Nc3nc(COC)cc(=O)[nH]3)nc(C)c2c1,-110,-6,-32,2.1*,1.3,1.1,-31
CCOCCCNC(=O)CCC(=O)NNc1nc2ccccc2c2nc(C)nn12,-207,-1,-34,3.1*,1.3,1,4
CCNC(=S)NNC(=O)CSc1nc2ccccc2n1C,5,9,·,0.95,·,0.91,·
CC(C)COc1ccc(CSCCNC(=S)Nc2ccccc2)cc1,-3,-144,43,1,0.6,2.4*,·
CC(c1ccccc1)N1CCn2c(nc3cc(NC(=O)c4cccs4)ccc32)C1 (centres undefined),9,2,-14,0.91,1.1,0.98,·
Cc1cc(C)cc(CC(Cc2nc3ccccc3[nH]2)c2nc3ccccc3[nH]2)c1 (centres undefined),-112,-38,-422,2.1*,5.2*,1.4,-323*
CC(=O)NC(CC(=O)OCC(=O)c1cc(C)ccc1C)c1ccccc1 (centres undefined),-5,-5,·,1.1,·,1.1,·
SMILES,hIAP inh,mIAP inh,bIAP inh,hIAP activ,bIAP act,mIAP activ,hIAP act conf
CCCCNC(=S)Nc1ccc(Cl)cc1,10,-20,6,0.9,0.9,1.2,·
CCOc1ccc(/C=N/NC(=O)c2[nH]ncc2Br)c(O)c1,-108,21,-39,2.1*,1.4,0.79,-294*
Cc1ccccc1CN1CCN(CCCc2ccccc2)C(CCO)C1 (centres undefined),-8,9,·,1.1,·,0.91,·
C/C(=N/NC(=O)c1ccc(Br)o1)c1cccc(NC(=O)c2ccc(C)o2)c1,17,-2,6,0.83,0.9,1,·
O=C(NNC(=S)NCc1ccco1)c1ccc(Cl)s1,-36,14,2,1.4,1,0.86,·
Cc1ccc(N(CC(O)CN2C(=O)NC(C)(C)C2=O)S(=O)(=O)c2ccc([N+](=O)[O-])cc2)cc1 (centres undefined),39*,8,·,0.61,·,0.92,18
CC(C)=CCc1c(O)ccc2c1OC(c1ccc(O)c(O)c1)CC2=O (centres undefined),68*,32,20,0.32,0.8,0.68,26
COc1ccc(CC(=O)Nc2c(C(=O)N3CCN(c4ncccn4)CC3)oc3ccccc23)cc1,-16,1,·,1.2,·,0.99,·
CCOc1cc(/C=C2/C(=O)ON=C2C)cc(Br)c1O,38*,5,·,0.61,·,0.95,9
CCOC(=O)c1cnc(SCC(=O)c2ccc(C)cc2)nc1N,13,2,7,0.87,0.9,0.97,·
CC(C)c1ccc(NC(=O)c2cccc(Br)c2)cc1,-145,-1,18,2.4*,0.8,1,-13
Clc1ccc(-c2nc(/C=N/N3CCOCC3)c3ccccn23)cc1,5,8,2,0.95,1,0.92,·
COc1ccc(CN(CC2CCC(C(=O)O)CC2)C(=S)Nc2ccccc2OC)cc1 (centres undefined),-3,5,-7,1,1.1,0.95,·
CCN1CCN(C(c2cccs2)C(C)NC(=S)Nc2cc(C)ccc2C)CC1 (centres undefined),2,-10,·,0.98,·,1.1,·
COc1ccccc1NC(=S)NC1CCCCCCCCCCC1,-61,-134,·,1.6,·,2.3*,·
Cc1ccc(NC(=S)NCCN(C2CCCCC2)C2CCCC2)cc1,-12,-59,·,1.1,0.4,1.6,·
COc1ccc2nc3cc(Cl)ccc3c(Nc3cc(CN4CCCC4)c(O)c(CN4CCCC4)c3)c2n1,43*,12,·,0.57,·,0.88,-60*
Cc1ccc(NC(=O)CCC(=O)c2ccc(F)cc2)cc1Cl,-10,-2,4,1.1,1,1,·
CCn1nc(C)c(/C=N\NC(=O)c2ccc3c(c2)OCO3)c1C,-7,5,4,1.1,1,0.95,·
Cc1nnc(N2CCc3ccccc3C2)[nH]c1=O,36*,5,6,0.64,0.9,0.95,-43
S=C(NCc1ccc2[nH]c3c(c2c1)CCCC3)Nc1ccccc1,0,-123,13,1,0.9,2.2*,·
O=C(Nc1ccc(F)cc1)c1ccc2snnc2c1,35*,3,·,0.65,·,0.97,-57
Cc1cccc(C(=O)NNC(=O)CCCCC(=O)NNC(=O)c2cccc(C)c2)c1,-144,-7,·,2.4*,·,1.1,-4
